The source of these data is ChEMBL document CHEMBL1781963, “Discovery of novel hepatoselective HMG-CoA reductase inhibitors for treating hypercholesterolemia: a bench-to-bedside case study on tissue selective drug distribution” (Bioorg Med Chem Lett, 2011).

One data set deals with T1, OATP1A1 (Rattus norvegicus, UniProt P46720).
T1 sequence (P46720 whole entry): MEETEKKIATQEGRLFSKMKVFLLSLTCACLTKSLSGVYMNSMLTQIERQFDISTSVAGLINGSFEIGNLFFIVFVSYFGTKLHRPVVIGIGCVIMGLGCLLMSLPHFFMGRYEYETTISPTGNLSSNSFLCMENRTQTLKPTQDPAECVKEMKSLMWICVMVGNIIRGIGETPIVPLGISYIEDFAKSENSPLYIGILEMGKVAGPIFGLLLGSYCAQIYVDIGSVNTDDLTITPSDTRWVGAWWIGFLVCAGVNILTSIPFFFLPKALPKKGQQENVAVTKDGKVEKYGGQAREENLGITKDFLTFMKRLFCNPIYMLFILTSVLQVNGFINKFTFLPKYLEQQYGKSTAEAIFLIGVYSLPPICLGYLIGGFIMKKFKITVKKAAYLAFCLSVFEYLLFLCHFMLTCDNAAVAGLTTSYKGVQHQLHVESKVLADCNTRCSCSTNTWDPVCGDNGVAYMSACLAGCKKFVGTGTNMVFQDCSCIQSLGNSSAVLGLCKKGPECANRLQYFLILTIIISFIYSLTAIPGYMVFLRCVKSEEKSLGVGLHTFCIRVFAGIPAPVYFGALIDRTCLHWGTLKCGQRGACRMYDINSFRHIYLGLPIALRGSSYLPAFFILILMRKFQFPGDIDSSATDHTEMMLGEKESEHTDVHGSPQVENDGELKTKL
The experiment in a line: Drug uptake by rat hepatic OATP1A1 transporters expressed in CHO cells at 1 uM relative to wild type CHO cells. The class given is ADME, cell-based. The conditions noted are these: CHO cells expressing rat OATP1A1, read-out: FC. Summed up:
(§1)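 Individual hepatic OATP transporters were over-expressed in CHO or HEK293 cells: rat rOatp1a1, rOatp1a4 and rOatp1b2, and human hOATP1B1, hOATP1B3 and hOATP2B1. Substrate uptake is expressed as fold difference relative to the wild-type parental line. Rosuvastatin/pravastatin served as positive control and midazolam as negative control in each assay.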

The target in data set [1] is T2, OATP1B1 (Homo sapiens, UniProt Q9Y6L6).
T2 sequence (Q9Y6L6 whole entry): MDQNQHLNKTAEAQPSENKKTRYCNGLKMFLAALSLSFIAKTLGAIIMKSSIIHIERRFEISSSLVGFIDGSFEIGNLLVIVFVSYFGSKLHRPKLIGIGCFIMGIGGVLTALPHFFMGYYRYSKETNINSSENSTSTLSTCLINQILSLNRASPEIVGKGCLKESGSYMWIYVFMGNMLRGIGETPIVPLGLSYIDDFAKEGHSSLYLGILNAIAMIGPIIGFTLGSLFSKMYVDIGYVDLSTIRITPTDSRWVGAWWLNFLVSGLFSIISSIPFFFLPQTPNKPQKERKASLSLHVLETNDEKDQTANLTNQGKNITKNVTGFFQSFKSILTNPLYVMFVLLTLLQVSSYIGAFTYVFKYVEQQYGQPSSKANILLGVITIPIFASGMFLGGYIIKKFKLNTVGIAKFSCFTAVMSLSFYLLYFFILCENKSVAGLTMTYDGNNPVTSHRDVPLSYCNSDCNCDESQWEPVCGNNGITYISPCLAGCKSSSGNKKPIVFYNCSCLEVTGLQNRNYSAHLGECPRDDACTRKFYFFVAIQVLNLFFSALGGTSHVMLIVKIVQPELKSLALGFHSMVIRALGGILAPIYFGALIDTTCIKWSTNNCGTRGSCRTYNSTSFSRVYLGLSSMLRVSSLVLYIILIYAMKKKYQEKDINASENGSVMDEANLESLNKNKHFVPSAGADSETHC
The experiment in a line: Drug uptake by human hepatic OATP1B1 transporter expressed in HEK293 cells at 10 uM relative to wild type HEK293 cells. The class given is ADME, cell-based. The conditions noted are these: HEK293 cells expressing OATP1B1, read-out: FC. A digest of the protocol: as §1

Another data set has as its system Syrian golden hamster. Nature of the data set: Inhibition of cholesterol synthesis in golden syrian hamster assessed as reduction of [14C]-cholesterol level at 10 mg/kg, po followed by 2 hrs after treated with 80 uCi, ip of [14C]-sodium acetate measured after 4 hrs by liquid scintillation counting relative to control. The class given is functional. The conditions noted are these: Mesocricetus auratus. A digest of the protocol: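 Hamsters dosed po at 10 mg/kg at t = 0 h. Intraperitoneal 14C sodium acetate at t = 2 h, blood drawn at t = 4 h for 14C cholesterol. Percent inhibition vs untreated controls, n = 8/group.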

The subject of the next data set is Hepatocyte. Nature of the data set: Drug uptake in sandwich-cultured human hepatocytes assessed per mg of protein at 1 uM in presence of rifamycin SV. Type of data set: ADME, cell-based. Summed up: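 Rat or human hepatocytes were cultured in sandwich configuration with a Matrigel overlay and compound uptake was measured. Active uptake was assessed by inhibition with the pan-OATP inhibitor rifamycin SV. Rosuvastatin/pravastatin served as positive control and midazolam as negative control.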

The target of data set [2] is T2, OATP1B1. Nature of the data set: Drug uptake by human hepatic OATP1B1 transporter expressed in HEK293 cells at 1 uM relative to wild type HEK293 cells. The class given is ADME, cell-based. The conditions noted are these: HEK293 cells expressing human OATP1B1, read-out: FC. Summed up:
as §1

The target in the next data set is T3, OATP1A4 (Rattus norvegicus, UniProt O35913).
T3 sequence (O35913 whole entry): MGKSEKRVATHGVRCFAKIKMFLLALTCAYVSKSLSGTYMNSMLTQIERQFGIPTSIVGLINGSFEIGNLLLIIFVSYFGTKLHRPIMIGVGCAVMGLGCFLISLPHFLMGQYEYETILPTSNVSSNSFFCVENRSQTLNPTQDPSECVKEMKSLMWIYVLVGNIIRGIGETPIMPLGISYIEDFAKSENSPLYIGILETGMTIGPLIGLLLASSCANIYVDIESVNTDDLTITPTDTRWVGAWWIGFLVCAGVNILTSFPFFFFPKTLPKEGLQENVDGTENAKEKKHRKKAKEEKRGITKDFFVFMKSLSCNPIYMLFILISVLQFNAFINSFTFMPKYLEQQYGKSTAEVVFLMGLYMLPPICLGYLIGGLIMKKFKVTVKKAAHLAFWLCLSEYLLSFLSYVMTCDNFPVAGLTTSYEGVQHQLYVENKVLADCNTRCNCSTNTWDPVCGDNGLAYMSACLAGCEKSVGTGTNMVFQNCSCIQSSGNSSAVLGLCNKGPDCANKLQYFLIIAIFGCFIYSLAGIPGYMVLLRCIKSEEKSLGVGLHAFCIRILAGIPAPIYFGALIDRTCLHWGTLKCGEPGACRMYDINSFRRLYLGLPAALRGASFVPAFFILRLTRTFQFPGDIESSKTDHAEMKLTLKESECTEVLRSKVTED
Nature of the data set: Drug uptake by rat hepatic OATP1A4 transporters expressed in CHO cells at 1 uM relative to wild type CHO cells. The class given is ADME, cell-based. The conditions noted are these: CHO cells expressing rat OATP1A4, read-out: FC. Summed up: as §1

The subject of the next data set is Cavia porcellus. Nature of the data set: Hypolipidemic activity in chow fed Hartley guinea pig assessed as reduction of LDL level administered orally for 7 days measured on day 8 after 2 hrs post dose. Type of data set: functional. The conditions noted are these: po. Summed up: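 Guinea pigs were dosed daily for seven days and sacrificed 2 h after the final dose. Plasma LDL was measured and reported as mean ± SEM % change from the control group, n = 8/group.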

Molecules are shown by their SMILES.

What is called inhibition in vivo is the drop in the measured response relative to a control, in per cent. By ED50 is commonly meant the dose that gives a 50% effect, or the effect in half of the subjects. Take `CC(C)c1nc(N(C)S(C)(=O)=O)nc(-c2ccc(F)cc2)c1/C=C/[C@@H](O)C[C@@H](O)CC(=O)O` [ROSUVASTATIN]: the uptake ratio at 1 µM amounted to 8.2 at OATP1A1, 14.4 at OATP1B1 [2] and 8.6 at OATP1A4. On OATP1B1 [1], the uptake ratio at 10 µM is 69.6. For the same molecule, the inhibition in vivo at 10 mg/kg in the data set with Syrian golden hamster is -76%. Also, the Drug uptake with Hepatocyte stood at 85%. Moreover, in the data set on Cavia porcellus, the ED50 was determined as 13.5 mg/kg.
As for `CC[C@H](C)C(=O)O[C@H]1C[C@H](O)C=C2C=C[C@H](C)[C@H](CC[C@@H](O)C[C@@H](O)CC(=O)O)[C@H]21` [PRAVASTATIN], the values for the uptake ratio at 1 µM at OATP1A1, on OATP1B1 [2] and on OATP1A4 were 2.4, 73.7 and 1.5, respectively. For the same molecule, the uptake ratio at 10 µM at OATP1B1 [1] turned out to be 223. Moreover, the ED50 in the data set on Cavia porcellus was 73.3 mg/kg.
For `Cc1ncc2n1-c1ccc(Cl)cc1C(c1ccccc1F)=NC2` [MIDAZOLAM], the uptake ratio at 1 µM stood at 1.6 on OATP1A1, 0.6 at OATP1B1 [2] and 0.93 on OATP1A4. Moreover, the uptake ratio at 10 µM at OATP1B1 [1] was found to be 0.9.
On to `O=C([O-])C[C@H](O)C[C@H](O)CCn1c(-c2ccc(F)cc2)nc(C(=O)NCc2cccc(F)c2)c1C1CC1.[Na+]`, for which the values for the uptake ratio at 1 µM on OATP1A1, on OATP1B1 [2] and at OATP1A4 were 5.8, 49 and 4.4, respectively. The uptake ratio at 10 µM on OATP1B1 [1] is 84.9. Besides, the inhibition in vivo at 10 mg/kg in the data set on Syrian golden hamster was -68%. Further, the Drug uptake in the data set on Hepatocyte is recorded as 97%. The ED50 in the data set on Cavia porcellus came to 5.9 mg/kg.
Regarding `Cc1ccc(CNC(=O)c2nn(-c3ccc(F)cc3)c(CC[C@@H](O)C[C@@H](O)CC(=O)O)c2C(C)C)cc1`, the uptake ratio at 1 µM turned out to be 3.6 on OATP1A1, 21.6 at OATP1B1 [2] and 2.7 on OATP1A4. For the same molecule, the uptake ratio at 10 µM on OATP1B1 [1] stood at 18.4. In the data set on Syrian golden hamster, the inhibition in vivo at 10 mg/kg is -74%. For the same molecule, in the data set with Hepatocyte, the Drug uptake came out at 78%. Further, the ED50 in the data set on Cavia porcellus is 3.6 mg/kg.
